22 molecules from ChEMBL document CHEMBL3124921, “Discovery of nitropyridine derivatives as potent HIV-1 non-nucleoside reverse transcriptase inhibitors via a structure-based core refining approach” (Eur J Med Chem, 2014) can be followed below.

pEC50, pIC50: −log10 of the molar value.

Series [1] can be described thus: Selectivity index, ratio of CC50 for human MT4 cells to EC50 for wild type HIV-1 3B infected in human MT4 cells. In kind it is toxicity, cell-based. As to conditions: read-out: Ratio CC50/EC50. The essentials:
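HIV-1 IIIB is added at 100–300 CCID50 per well to MT-4 cells seeded at 6 × 10⁵ cells/mL. Fivefold serial compound dilutions are run in triplicate, with a parallel mock-infected series for cytotoxicity. MTT viability is read at 540 and 690 nm after 5 days. SI = CC50 (mock-infected) / EC50 (infected).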

For series [2], the system named is Human immunodeficiency virus 1. The series can be described thus: Antiviral activity against HIV-1 RES056 harboring reverse transcriptase K103N/Y181C double mutant infected in human MT4 cells assessed as protection against virus-induced cytopathogenicity after 5 days by MTT assay. As to conditions: Human immunodeficiency virus 1, RES056, MT4, 120 h. In kind it is functional, organism-based. The essentials: (§1)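 MT-4 cells are seeded at 6 × 10⁵ cells/mL. Serial fivefold compound dilutions go into two triplicate series, one mock-infected and one virus-infected. After 5 days, viability is read by MTT reduction to formazan, with absorbance at 540 and 690 nm. EC50 comes from infected wells and CC50 from mock-infected wells. SI = CC50/EC50.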
Background: Cytopathic effects are the visible damage that an infection or toxin causes in cultured cells.

Series [3] in a line: Selectivity index, ratio of CC50 for human MT4 cells to EC50 for HIV-2 ROD infected in human MT4 cells. The format is toxicity, cell-based. As to conditions: read-out: Ratio CC50/EC50. The procedure, abridged:
as §1

Series [4] in a line: Cytotoxicity against human MT4 cells assessed as growth inhibition after 5 days by MTT assay. The format is cell-based. The procedure, abridged:
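Mock-infected MT-4 cells (6 × 10⁵ cells/mL) were run in parallel triplicate wells with serial fivefold compound dilutions added from 10× stocks and culture medium instead of virus. Viability was measured by MTT at day 5, reading absorbance at 540 and 690 nm.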
(Tetrazolium assays rely on reduction of a dye to a coloured formazan, in cell work by metabolically active cells.)

Series [5] in a line: Selectivity index, ratio of CC50 for human MT4 cells to EC50 for HIV-1 RES056 harboring reverse transcriptase K103N/Y181C double mutant infected in human MT4 cells. In kind it is toxicity, cell-based. Particulars: read-out: Ratio CC50/EC50. The procedure, abridged:
as §1

In series [6] the test system is Human immunodeficiency virus 2. Description: Antiviral activity against HIV-2 ROD infected in human MT4 cells assessed as protection against virus-induced cytopathogenicity after 5 days by MTT assay. In kind it is functional, organism-based. Particulars: Human immunodeficiency virus 2, ISOLATE ROD, MT4, 120 h. The essentials:
(§2)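 Compounds added at the start as 10× stocks to triplicate wells, then serially diluted fivefold. Virus stock at […] CCID50 was added to MT-4 cells resuspended at 6 × 10⁵ cells/mL. Viability was read by MTT reduction to formazan five days post-infection, with absorbance measured at 540 and 690 nm. EC50 is the concentration protecting against virus-induced cytopathicity.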

Series [7] deals with Human immunodeficiency virus 1. The series can be described thus: Antiviral activity against wild type HIV-1 3B infected in human MT4 cells assessed as protection against virus-induced cytopathogenicity after 5 days by MTT assay. The format is functional, organism-based. As to conditions: Human immunodeficiency virus 1, 3B, MT4, 120 h. The procedure, abridged:
as §2

Series [8] has as its target Human immunodeficiency virus type 1 reverse transcriptase (Human immunodeficiency virus 1, UniProt Q72547). Description: Inhibition of wild type HIV-1 reverse transcriptase using […] as template/primer assessed as inhibition of biotin-dUTP incorporation after 1 hr by microtiter plate ELISA reader analysis.

A word on the pEC50: it is the EC50 on a negative log10 scale, so that one unit is a factor of ten. The term CC50 denotes the concentration that lowers cell viability or growth by half. As usually defined, the pIC50 is −log10 of the IC50, conventionally taken in molar units.

As to `Cc1cccc(C)c1Nc1cc(Nc2ccc(C#N)cc2)ncc1[N+](=O)[O-]`, the selectivity ratio in series [1], in series [3] and in series [5] was under 1 each time. In addition, the pEC50 in series [2], in series [6] and in series [7] was under 4.89 each time. Moreover, the CC50 at 120 h in series [4] was 12.8 µM.
For the molecule `Cc1cccc(C)c1Oc1cc(Nc2ccc(C#N)cc2)ncc1[N+](=O)[O-]`, the selectivity ratio in series [1] is 214; in series [3], under 1; in series [5], under 1. Besides, the pEC50 in series [2] is under 3.90; in series [6] it was under 3.90; in series [7], 6.24. For the same molecule, the CC50 at 120 h in series [4] stood at 126 µM.
As to `Cc1cc(C)c(Oc2cc(Nc3ccc(C#N)cc3)ncc2[N+](=O)[O-])c(C)c1`, the results for the selectivity ratio in series [1], in series [3] and in series [5] were 1250, under 1 and under 1, respectively. Moreover, the pEC50 in series [2] was under 4.16; in series [6] it was under 4.16; in series [7], 7.25. Besides, in series [8], the pIC50 was 5.16. In series [4], the CC50 at 120 h amounted to 69.9 µM.
`Cc1cc(C#N)cc(C)c1Oc1cc(Nc2ccc(C#N)cc2)ncc1[N+](=O)[O-]`: the selectivity ratio in series [1] was 339; in series [3] it was under 1; in series [5], under 1. The pEC50 in series [2] was under 4.44; in series [6] it was under 4.44; in series [7] it was 6.96. Further, the pIC50 in series [8] is 5.07. Moreover, in series [4], the CC50 at 120 h came to 36.1 µM.
Take `Cc1cc(Br)cc(C)c1Oc1cc(Nc2ccc(C#N)cc2)ncc1[N+](=O)[O-]`: the selectivity ratio in series [1] was 45; in series [3], under 1; in series [5], under 1. For the same molecule, the values for the pEC50 in series [2], in series [6] and in series [7] were under 4.91, under 4.91 and 6.57, respectively. Moreover, the CC50 at 120 h in series [4] is 12.3 µM.
On to `Cc1cc(Cl)cc(C)c1Oc1cc(Nc2ccc(C#N)cc2)ncc1[N+](=O)[O-]`, for which the selectivity ratio in series [1] is 70; in series [3], under 1; in series [5] it was under 1. Further, the pEC50 in series [2] was under 4.96; in series [6] it was under 4.96; in series [7], 6.80. Also, the CC50 at 120 h in series [4] was 11.1 µM.
With `COc1cccc(OC)c1Oc1cc(Nc2ccc(C#N)cc2)ncc1[N+](=O)[O-]`, the figures for the selectivity ratio in series [1], in series [3] and in series [5] were 74, under 1 and under 1, respectively. In addition, the pEC50 was under 3.50 in series [2], under 3.50 in series [6] and 5.37 in series [7]. In addition, in series [4], the CC50 at 120 h was found to be 319 µM.
Take `N#Cc1ccc(Nc2cc(Oc3c(Cl)cccc3Cl)c([N+](=O)[O-])cn2)cc1`: the selectivity ratio is 44 in series [1], under 1 in series [3] and under 1 in series [5]. The pEC50 in series [2] was under 4.56; in series [6], under 4.56; in series [7], 6.21. For the same molecule, the CC50 at 120 h in series [4] was determined as 27.7 µM.
For `N#Cc1ccc(Nc2cc(Oc3c(Cl)cc(Cl)cc3Cl)c([N+](=O)[O-])cn2)cc1`, the values for the selectivity ratio in series [1], in series [3] and in series [5] were 97, under 1 and under 1, respectively. The pEC50 in series [2] was under 4.79; in series [6], under 4.79; in series [7] it was 6.77. Besides, the half-maximal cytotoxic concentration (CC50) at 120 h in series [4] is 16.2 µM.
For `N#Cc1ccc(Nc2cc(Oc3c(Cl)cc([N+](=O)[O-])cc3Cl)c([N+](=O)[O-])cn2)cc1`, the selectivity ratio is 2 in series [1], under 1 in series [3] and under 1 in series [5]. In addition, the pEC50 is under 4.58 in series [2], under 4.58 in series [6] and 4.77 in series [7]. In addition, the CC50 at 120 h in series [4] was 26.5 µM.
As for `N#Cc1ccc(Nc2cc(Oc3c(Br)cc(Br)cc3Br)c([N+](=O)[O-])cn2)cc1`, the selectivity ratio is 65 in series [1], under 1 in series [3] and under 1 in series [5]. For the same molecule, the figures for the pEC50 in series [2], in series [6] and in series [7] were under 5.13, under 5.13 and 6.96, respectively. The CC50 at 120 h in series [4] worked out at 7.49 µM.
In the case of `Cc1cc(Br)c(Oc2cc(Nc3ccc(C#N)cc3)ncc2[N+](=O)[O-])c(Br)c1`, the selectivity ratio in series [1] was 691; in series [3], under 1; in series [5], under 1. Moreover, the values for the pEC50 in series [2], in series [6] and in series [7] were under 4.63, under 4.63 and 7.47, respectively. Moreover, the pIC50 in series [8] is 4.98. In addition, in series [4], the CC50 at 120 h came out at 23.6 µM.
`N#Cc1ccc(Nc2cc(Oc3c(F)cc(F)cc3F)c([N+](=O)[O-])cn2)cc1`: the results for the selectivity ratio in series [1], in series [3] and in series [5] were 5, under 1 and under 1, respectively. The pEC50 in series [2] is under 5.45; in series [6] it was under 5.45; in series [7], 6.14. In addition, in series [4], the CC50 at 120 h was found to be 3.54 µM.
As to `Cc1cc(C)c(Nc2cc(Nc3ccc(C#N)cc3)ncc2[N+](=O)[O-])c(C)c1`, the selectivity ratio is 9 in series [1], under 1 in series [3] and under 1 in series [5]. In addition, the values for the pEC50 in series [2], in series [6] and in series [7] were under 3.58, under 3.58 and 4.52, respectively. Moreover, in series [4], the cytotoxic concentration (CC50) at 120 h was found to be 262 µM.
On to `Cc1cc(Br)c(Nc2cc(Nc3ccc(C#N)cc3)ncc2[N+](=O)[O-])c(Br)c1`, for which the results for the selectivity ratio in series [1], in series [3] and in series [5] were 43, under 1 and under 1, respectively. For the same molecule, the pEC50 in series [2] was under 3.78; in series [6], under 3.78; in series [7] it was 5.41. The CC50 at 120 h in series [4] came to 167 µM.
Consider `N#Cc1ccc(Nc2cc(Nc3c(F)cc(Br)cc3Br)c([N+](=O)[O-])cn2)cc1`, for which the selectivity ratio in series [1] is 49; in series [3] it was under 1; in series [5] it was under 1. The pEC50 in series [2] is under 3.83; in series [6], under 3.83; in series [7] it was 5.52. For the same molecule, the half-maximal cytotoxic concentration (CC50) at 120 h in series [4] was 149 µM.
For the molecule `Cc1ccc(Nc2cc(Oc3c(C)cc(C#N)cc3C)c([N+](=O)[O-])cn2)cc1`, the selectivity ratio in series [1], in series [3] and in series [5] was under 1 each time. In addition, the negative logarithm of the EC50 (pEC50) in series [2], in series [6] and in series [7] was under 3.68 in each case. Moreover, in series [4], the CC50 at 120 h is 207 µM.
Turning to `Cc1cc(C#N)cc(C)c1Oc1cc(Nc2ccc([N+](=O)[O-])cc2)ncc1[N+](=O)[O-]`, the selectivity ratio in series [1] is 200; in series [3], under 1; in series [5], under 1. For the same molecule, the negative-log EC50 (pEC50) was under 3.85 in series [2], under 3.85 in series [6] and 6.14 in series [7]. Also, the cytotoxic concentration (CC50) at 120 h in series [4] was found to be 141 µM.
In the case of `CC(C)Nc1cccnc1N1CCN(C(=O)c2cc3cc(NS(C)(=O)=O)ccc3[nH]2)CC1` [DELAVIRDINE], the selectivity ratio in series [1] was over 71; in series [5], under 1. Besides, the pEC50 is under 4.44 in series [2] and 6.29 in series [7]. The CC50 at 120 h in series [4] was over 36.2 µM.
The like results for `O=C1Nc2ccc(Cl)cc2[C@@](C#CC2CC2)(C(F)(F)F)O1` [EFAVIRENZ] were, in that order, over 1110, over 21, 6.49, 8.24 and over 6.34 µM.
For the molecule `Cc1ccnc2c1NC(=O)c1cccnc1N2C1CC1` [NEVIRAPINE], the pEC50 in series [2] was 5.39. Moreover, the CC50 at 120 h in series [4] was over 15 µM.
In the case of `Cc1cn([C@H]2C[C@H](N=[N+]=[N-])[C@@H](CO)O2)c(=O)[nH]c1=O` [ZIDOVUDINE], the figures for the selectivity ratio in series [1], in series [3] and in series [5] were over 12500, over 7720 and over 5960, respectively. In addition, the pEC50 is 7.80 in series [2] and 7.92 in series [6]. Besides, the CC50 at 120 h in series [4] is over 93.5 µM.
